Published values pooled from the literature.
Each line is one published result; the experiments were not run side by side. pIC50: −log10 of the molar value.
Integrin alpha-V/beta-3: Integrin alpha-V/beta-3 (Homo sapiens, UniProt P05106+P06756)
MAOA: Amine oxidase [flavin-containing] A (MAOA, Homo sapiens, UniProt P21397)
Acetylcholinesterase: Acetylcholinesterase (Bos taurus, UniProt P23795)
PTPN1: Tyrosine-protein phosphatase non-receptor type 1 (PTPN1, Homo sapiens, UniProt P18031)
LDHA: L-lactate dehydrogenase A chain (LDHA, Homo sapiens, UniProt P00338)

SMILES | target | assay | conditions | pIC50
CC[C@H](C)[C@@H]([C@@H](CC(=O)N1CCC[C@H]1[C@H](OC)[C@@H](C)C(=O)N[C@@H](Cc1ccccc1)C(=O)O)OC)N(C)C(=O)[C@@H](NC(=O)[C@H](C(C)C)N(C)C(=O)CCc1cn(CCOCCOCCOCCOCC(=O)NCc2ccc(CN3C(=O)[C@H]4CC(=O)N[C@H](C(=O)O)CC(=O)NCC(=O)N[C@@H](CCCNC(=N)N)C(=O)NC[C@H]3C(=O)N4)cc2)nn1)C(C)C | Integrin alpha-V/beta-3 | ligand displacement |  | 7.97
C[C@@H]1C/C=C/CCCCC(=O)Cc2cc(O)cc(O)c2C(=O)O1 | Mitogen-activated protein kinase kinase kinase 7 (MAP3K7, Homo sapiens, UniProt O43318) | enzyme activity, inhibitor, ATP luminescence |  | < 5.00
CC[C@H](C)[C@@H]([C@@H](CC(=O)N1CCC[C@H]1[C@H](OC)[C@@H](C)C(=O)N[C@H](C)[C@@H](O)c1ccccc1)OC)N(C)C(=O)[C@@H](NC(=O)[C@H](C(C)C)N(C)C(=O)CCc1cn(CCOCCOCCOCCOCC(=O)NCc2ccc(CN3C(=O)[C@H]4CC(=O)N[C@H](C(=O)O)CC(=O)NCC(=O)N[C@@H](CCCNC(=N)N)C(=O)NC[C@H]3C(=O)N4)cc2)nn1)C(C)C | Integrin alpha-V/beta-3 | ligand displacement |  | 7.84
C#CCNc1nc(NCCCCC2CCN(Cc3ccccc3)CC2)c(C#N)cc1C#N | MAOA | enzyme activity, inhibitor, fluorescence |  | 4.27
CCC(CC)CSc1ccccc1OC(=O)NC | Acetylcholinesterase | enzyme activity, inhibitor, Ellman |  | 5.29
CNC(=O)C(Cc1ccc(C(F)(F)[P-](F)(F)(F)(F)F)cc1)NC(C)=O (centres unmarked) | PTPN1 | enzyme activity, inhibitor |  | 3.06
COc1ccc(/C=C/C(=O)N2CCN(Cc3ccccc3)CC2)cc1OC | MAOA | enzyme activity, inhibitor, fluorescence |  | 4.20
CC(=O)OC[C@H]1O[C@@H](O[C@H]2[C@H](Oc3cc(O)c4c(=O)cc(-c5ccc(O)c(O)c5)oc4c3)O[C@H](CO)[C@@H](O)[C@@H]2O)[C@H](O)[C@@H](O)[C@@H]1O | LDHA | enzyme activity, inhibitor | pH 7.4 | 3.35
COc1cc2c3cc1Oc1cc(ccc1O)C[C@@H]1c4c(cc(OC)c(O)c4Oc4ccc(cc4)C[C@@H]3N(C)CC2)CC[N+]1(C)C | Acetylcholinesterase | enzyme activity, inhibitor, Ellman |  | 4.26
CN(C)CCCN1c2ccccc2Sc2ccccc21 | Histamine H2 receptor (HRH2, Homo sapiens, UniProt P25021) | ligand displacement, radioligand |  | 6.96
CCCCc1ccc(NS(=O)(=O)c2ccc3c4c(cccc24)C(=O)N3)cc1 | PTPN1 | enzyme activity, inhibitor |  | 4.23
COc1c(O[C@@H]2O[C@H](CO)[C@@H](O)[C@H](O)[C@H]2O[C@@H]2O[C@H](CO)[C@@H](O)[C@H](O)[C@H]2O)cc2oc(-c3ccc(O)cc3)cc(=O)c2c1O | LDHA | enzyme activity, inhibitor | pH 7.4 | < 3.30
CC(C)(C)OC(=O)N1CCN(C(=O)C(=O)CC(=O)c2cccc(OCc3ccccc3)c2)CC1 | PTPN1 | enzyme activity, inhibitor, absorbance | pH 7 | 4.40
COc1cc(Nc2ncc(F)c(Nc3ccc4c(n3)NC(=O)C(C)(C)O4)n2)cc(OC)c1OC | Fatty-acid amide hydrolase 1 (Faah, Rattus norvegicus, UniProt P97612) | enzyme activity, inhibitor |  | 5.80
CNC1CC(c2ccc(Cl)c(Cl)c2)c2ccccc21 (centres unmarked) | Glutathione reductase, mitochondrial (GSR, Homo sapiens, UniProt P00390) | enzyme activity, inhibitor, absorbance |  | < 4.00
Nc1c(S(=O)(=O)O)cc(Nc2ccc(Nc3nc(Cl)nc(Nc4cccc(S(=O)(=O)O)c4)n3)c(S(=O)(=O)O)c2)c2c1C(=O)c1ccccc1C2=O | P2X purinoceptor 4 (P2RX4, Homo sapiens, UniProt Q99571) | calcium signal, antagonist |  | 5.46
NC(=O)c1cccc(-c2cc(OC(=O)NC3CCCCC3)ccc2O)c1 | Monoglyceride lipase (Rattus norvegicus, UniProt Q8R431) | enzyme activity, inhibitor |  | < 4.00
CC[n+]1c(-c2ccccc2)c2cc(N)ccc2c2ccc(N)cc21 | Acetylcholinesterase | enzyme activity, inhibitor, Ellman |  | 4.49
NC(Cc1ccc(C(=O)[P-](F)(F)(F)(F)F)cc1)C(=O)O (centres unmarked) | PTPN1 | enzyme activity, inhibitor |  | 3.98
CC(=O)N[C@@H](CS)C(=O)O | Angiotensin-converting enzyme 2 (ACE2, Homo sapiens, UniProt Q9BYF1) | enzyme activity, inhibitor, fluorescence |  | 3.76
